Assay results published in ChEMBL document CHEMBL2086296, “Synthesis of novel quinoline-2-one based chalcones of potential anti-tumor activity” (Eur J Med Chem, 2012).

Columns and labels:
MOLT-4 = assay: Cytotoxicity against human MOLT4 cells after 24 hrs by SRB assay; assay type: functional; settings: MOLT-4, 24 h
In short: (§1)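 NCI 60-line screen. Cells in RPMI 1640 with 5% FBS and 2 mM L-glutamine, seeded at 5,000–40,000 cells/well by doubling time, then incubated 24 h at 37 °C, 5% CO2 before dosing. Time-zero plates fixed with TCA at drug addition. DMSO stocks diluted in medium with gentamicin to five concentrations, […]. Protein read by SRB staining. GI50, TGI and LC50 derived relative to control and time-zero.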

EKVX [1] = assay: (§2) Cytotoxicity against human EKVX cells after 24 hrs by SRB assay; assay type: functional; in short: as §1
HOP-62 [2] = assay: (§3) Cytotoxicity against human HOP62 cells after 24 hrs by SRB assay; assay type: functional; settings: HOP-62, 24 h; in short: as §1
NCI-H460 = assay: Cytotoxicity against human NCI-H460 cells after 24 hrs by SRB assay; assay type: functional; settings: NCI-H460, 24 h; in short: as §1
HCT-15 [3] = assay: (§4) Cytotoxicity against human HCT15 cells after 24 hrs by SRB assay; assay type: functional; settings: HCT-15, 24 h; in short: as §1
SF-295 [4] = assay: (§5) Cytotoxicity against human SF295 cells after 24 hrs by SRB assay; assay type: functional; settings: SF-295, 24 h; in short: as §1
SF-539 = assay: Cytotoxicity against human SF539 cells after 24 hrs by SRB assay; assay type: functional; settings: SF-539, 24 h; in short: as §1
U-251 = assay: Cytotoxicity against human U251 cells after 24 hrs by SRB assay; assay type: functional; settings: U-251, 24 h
In short: (§6)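 NCI 60-cell screen. Cells are grown in RPMI 1640 with 5% FBS and 2 mM L-glutamine and seeded at 5,000–40,000 cells/well according to doubling time. They are preincubated 24 h at 37 °C in 5% CO2, and Tz plates are TCA-fixed at drug addition. Drug stock is in DMSO, diluted in medium with gentamicin, and tested at five concentrations (100, 10, 1.0, 0.1, […]). Protein is read by SRB staining. GI50, TGI and LC50 are derived relative to time-zero and control wells.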

SF-268 = assay: Cytotoxicity against human SF268 cells after 24 hrs by SRB assay; assay type: functional; settings: SF-268, 24 h; in short: as §1
SNB-19 = assay: Cytotoxicity against human SNB19 cells after 24 hrs by SRB assay; assay type: functional; settings: SNB-19, 24 h; in short: as §6
LOX IMVI = assay: Cytotoxicity against human LOXIMVI cells after 24 hrs by SRB assay; assay type: functional; in short: as §1
MDA-MB-435 [5] = assay: (§7) Cytotoxicity against human MDA-MB-435 cells after 24 hrs by SRB assay; assay type: functional; settings: MDA-MB-435, 24 h; in short: as §1
UACC-62 = assay: Cytotoxicity against human UACC62 cells after 24 hrs by SRB assay; assay type: functional; settings: UACC-62, 24 h; in short: as §6
ACHN [6] = assay: (§8) Cytotoxicity against human ACHN cells after 24 hrs by SRB assay; assay type: functional; in short: as §1
RXF 393 [7] = assay: (§9) Cytotoxicity against human RXF393 cells after 24 hrs by SRB assay; assay type: functional; settings: RXF 393, 24 h; in short: as §1
DU-145 [8] = assay: (§10) Cytotoxicity against human DU145 cells after 24 hrs by SRB assay; assay type: functional; settings: DU-145, 24 h; in short: as §1
MCF7 = assay: Cytotoxicity against human MCF7 cells after 24 hrs by SRB assay; assay type: functional; settings: MCF7, 24 h; in short: as §1
RPMI-8226 = assay: Cytotoxicity against human RPMI8226 cells after 24 hrs by SRB assay; assay type: cell-based; settings: rpmi-8226, 24 h
In short: (§11)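 NCI 60-cell screen. Cells grown in RPMI 1640 with 5% FBS and 2 mM L-glutamine, seeded at 5,000–40,000 cells/well, preincubated 24 h at 37 °C in 5% CO2. Drug stock in DMSO, diluted in medium with gentamicin; five final concentrations, 100, 10, 1.0, 0.1 and […]. Time-zero plates were TCA-fixed. Protein read by SRB staining; GI50, TGI and LC50 taken relative to time-zero.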

SR = assay: Cytotoxicity against human SR cells after 24 hrs by SRB assay; assay type: cell-based
In short: (§12)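 NCI 60-cell-line screen: cells grown in RPMI 1640 with 5% FBS and 2 mM L-glutamine, seeded at 5,000–40,000 cells/well by doubling time, and preincubated 24 h at 37 °C in 5% CO2. Time-zero plates were TCA-fixed. DMSO stocks were diluted in medium with gentamicin to five concentrations (100, 10, 1.0, 0.1, […]). Protein was read by SRB, and GI50, TGI and LC50 were derived against time-zero.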

EKVX [9] = assay: as §2; assay type: cell-based; in short: as §11
HOP-62 [10] = assay: as §3; assay type: cell-based; settings: hop-62, 24 h; in short: as §11
NCI-H226 = assay: Cytotoxicity against human NCI-H226 cells after 24 hrs by SRB assay; assay type: cell-based; settings: nci-h226, 24 h; in short: as §11
HOP-92 = assay: Cytotoxicity against human HOP92 cells after 24 hrs by SRB assay; assay type: cell-based; settings: hop-92, 24 h; in short: as §11
COLO 205 = assay: Cytotoxicity against human COLO205 cells after 24 hrs by SRB assay; assay type: cell-based; settings: colo 205, 24 h; in short: as §11
HCT-15 [11] = assay: as §4; assay type: cell-based; settings: hct-15, 24 h; in short: as §11
SF-295 [12] = assay: as §5; assay type: cell-based; settings: sf-295, 24 h; in short: as §11
SNB-75 = assay: Cytotoxicity against human SNB75 cells after 24 hrs by SRB assay; assay type: cell-based; settings: snb-75, 24 h; in short: as §12
CCRF-CEM = assay: Cytotoxicity against human CCRF-CEM cells after 24 hrs by SRB assay; assay type: functional; in short: as §1
HL-60 = assay: Cytotoxicity against human HL60 cells after 24 hrs by SRB assay; assay type: functional; settings: HL-60, 24 h; in short: as §1
MDA-MB-435 [13] = assay: as §7; assay type: cell-based; settings: mda-mb-435, 24 h; in short: as §11
NCI/ADR-RES = assay: Cytotoxicity against human NCI/ADR-RES cells after 24 hrs by SRB assay; assay type: cell-based; in short: as §11
ACHN [14] = assay: as §8; assay type: cell-based; in short: as §11
RXF 393 [15] = assay: as §9; assay type: cell-based; settings: rxf 393, 24 h; in short: as §11
TK-10 = assay: Cytotoxicity against human TK10 cells after 24 hrs by SRB assay; assay type: cell-based; settings: tk-10, 24 h; in short: as §12
DU-145 [16] = assay: as §10; assay type: cell-based; settings: du-145, 24 h; in short: as §11
MDA-MB-468 = assay: Cytotoxicity against human MDA-MB-468 cells after 24 hrs by SRB assay; assay type: cell-based; settings: mda-mb-468, 24 h; in short: as §11
OVCAR-4 = assay: Cytotoxicity against human OVCAR4 cells after 24 hrs by SRB assay; assay type: functional; settings: OVCAR-4, 24 h; in short: as §1
786-0 = assay: Cytotoxicity against human 786-0 cells after 24 hrs by SRB assay; assay type: functional; settings: 786-0, 24 h; in short: as §1

## O=C(/C=C/c1cc2ccccc2[nH]c1=O)c1ccc(O)cc1
MOLT-4
  GI50: 3.04 µM
  TGI: 9.91 µM
EKVX [1]
  GI50: 13.4 µM
  TGI: 27.2 µM
HOP-62 [2]
  GI50: 2.62 µM
  TGI: 8.17 µM
NCI-H460
  GI50: 2.39 µM
  TGI: 6.87 µM
HCT-15 [3]
  GI50: 2.71 µM
  TGI: 12.8 µM
SF-295 [4]
  GI50: 7.04 µM
  TGI: 44 µM
SF-539
  GI50: 2.55 µM
  TGI: 8.64 µM
U-251
  GI50: 2.6 µM
  TGI: 10.9 µM
SF-268
  GI50: 3.76 µM
  TGI: 23.3 µM
SNB-19
  GI50: 4.59 µM
  TGI: 18 µM
LOX IMVI
  GI50: 2.47 µM
  TGI: 12.7 µM
MDA-MB-435 [5]
  GI50: 2.94 µM
  TGI: 16.8 µM
UACC-62
  GI50: 2.88 µM
  TGI: 8.73 µM
ACHN [6]
  GI50: 2.67 µM
  TGI: 8.86 µM
RXF 393 [7]
  GI50: 1.65 µM
  TGI: 3.23 µM
DU-145 [8]
  GI50: 4.02 µM
  TGI: 14.3 µM
MCF7
  GI50: 3.49 µM
  TGI: 16.8 µM
RPMI-8226
  LC50: > 100 µM
SR
  LC50: > 100 µM
EKVX [9]
  LC50: 55.2 µM
HOP-62 [10]
  LC50: 85.2 µM
NCI-H226
  LC50: 34.5 µM
HOP-92
  LC50: > 100 µM
COLO 205
  LC50: 76.8 µM
HCT-15 [11]
  LC50: > 100 µM
SF-295 [12]
  LC50: > 100 µM
SNB-75
  LC50: 55 µM
CCRF-CEM
  GI50: 2.38 µM
  TGI: > 100 µM
HL-60
  GI50: 2.66 µM
  TGI: 6.86 µM
MDA-MB-435 [13]
  LC50: > 100 µM
NCI/ADR-RES
  LC50: > 100 µM
ACHN [14]
  LC50: 34 µM
RXF 393 [15]
  LC50: 6.33 µM
TK-10
  LC50: 34.6 µM
DU-145 [16]
  LC50: 38 µM
MDA-MB-468
  LC50: 19.8 µM

## O=C(/C=C/c1cc2ccccc2[nH]c1=O)/C=C/c1cc2ccccc2[nH]c1=O
MOLT-4
  GI50: 2.27 µM
  TGI: > 100 µM
EKVX [1]
  GI50: 2.61 µM
  TGI: > 100 µM
HOP-62 [2]
  GI50: 3.65 µM
  TGI: > 100 µM
NCI-H460
  GI50: 4.63 µM
  TGI: > 100 µM
HCT-15 [3]
  GI50: 2.02 µM
  TGI: > 100 µM
SF-295 [4]
  GI50: 2.64 µM
SF-539
  GI50: 2.13 µM
  TGI: > 100 µM
U-251
  GI50: 0.372 µM
  TGI: 2.1 µM
SF-268
  GI50: 3.75 µM
  TGI: > 100 µM
SNB-19
  GI50: 5.12 µM
  TGI: > 100 µM
LOX IMVI
  GI50: 0.134 µM
  TGI: 0.352 µM
MDA-MB-435 [5]
  GI50: 0.258 µM
  TGI: 0.81 µM
UACC-62
  GI50: 4.61 µM
  TGI: > 100 µM
OVCAR-4
  GI50: 2.06 µM
  TGI: > 100 µM
ACHN [6]
  GI50: 2.49 µM
  TGI: > 100 µM
RXF 393 [7]
  GI50: 1.79 µM
  TGI: 3.73 µM
786-0
  GI50: 2.75 µM
  TGI: 6.82 µM
DU-145 [8]
  GI50: 4.18 µM
  TGI: > 100 µM
MCF7
  GI50: 0.327 µM
  TGI: > 100 µM
RPMI-8226
  LC50: > 100 µM
SR
  LC50: > 100 µM
EKVX [9]
  LC50: > 100 µM
HOP-62 [10]
  LC50: > 100 µM
NCI-H226
  LC50: > 100 µM
HOP-92
  LC50: > 100 µM
COLO 205
  LC50: > 100 µM
HCT-15 [11]
  LC50: > 100 µM
SF-295 [12]
  LC50: > 100 µM
CCRF-CEM
  GI50: 0.697 µM
  TGI: > 100 µM
HL-60
  GI50: 3.38 µM
  TGI: > 100 µM
NCI/ADR-RES
  LC50: > 100 µM
ACHN [14]
  LC50: > 100 µM
RXF 393 [15]
  LC50: 7.73 µM
TK-10
  LC50: > 100 µM
DU-145 [16]
  LC50: > 100 µM
MDA-MB-468
  LC50: > 100 µM
